Experimental data from ChEMBL document CHEMBL4732136, “Synthesis, Tumor Specificity, and Photosensitizing Efficacy of Erlotinib-Conjugated Chlorins and Bacteriochlorins: Identification of a Highly Effective Candidate for Photodynamic Therapy of Cancer” (J Med Chem, 2021).

Experiments:
[1] = Drug uptake in tumor of SCID mouse xenografted with human UMUC3 cells at 0.125 micromol/kg, iv pretreated with compound followed by light irradiation at a dose of 135 J/cm2 and 75 mW/cm2 measured after 2 to 24 hrs by IVIS analysis; type: ADME, organism-based, Neoplasm; conditions: in vivo, time 2-24 hrs, dose 0.125 µmol/kg
Summary of the method: (§1)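 Female SCID mice with UMUC3 flank/shoulder tumors, 3 per group. PS in 1% Tween80/5% dextrose given iv at 0.47, 0.25 or 0.125 μmol/kg. Whole-body fluorescence imaging by IVIS at several times after injection; average radiant efficiency measured in tumor, liver and skin.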

[2] = Drug uptake in tumor of SCID mouse xenografted with human UMUC3 cells at 0.25 micromol/kg, iv pretreated with compound followed by light irradiation at a dose of 135 J/cm2 and 75 mW/cm2 measured after 2 to 8 hrs by IVIS analysis; type: ADME, organism-based, Neoplasm; conditions: in vivo, time 2-8 hrs, dose 0.25 µmol/kg; summary of the method: as §1
[3] = Drug uptake in tumor of SCID mouse xenografted with human UMUC3 cells assessed as drug accumulation at 0.47 micromol/kg, iv pretreated with compound followed by light irradiation at a dose of 135 J/cm2 and 75 mW/cm2 measured after 6 hrs by IVIS analysis; type: ADME, organism-based, Neoplasm; conditions: in vivo, dose 0.47 µmol/kg; summary of the method: as §1
[4] = Drug uptake in human HNT1 cells at 3.2 uM incubated for 30 mins in serum free medium followed by […] in compound-free medium by inverted fluorescence microscopic analysis; type: ADME, cell-based; conditions: hnt1, 0.5 h
Summary of the method: (§2)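 Confluent HNT1 cultures (passage 116) given 3.2 μM PS for 30 min in serum-free medium, then 5 h in serum-containing medium with PS, then 15 h chase in serum medium without PS. Fluorescence recorded at 100X with varied camera exposures and quantified digitally; pixel signal normalized to time and cell number.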

[5] = Drug uptake in human HNT1 cells at 3.2 uM incubated for 30 mins in DMEM media with 10% FBS followed by […] in compound-free medium by inverted fluorescence microscopic analysis; type: ADME, cell-based; conditions: hnt1, 0.5 h, in the assay text read “in serum-free medium” for “in DMEM media with 10% FBS”; summary of the method: as §2
[6] = Drug uptake in human CFSE-stained HN-121 cells assessed as increase in drug retention at 1.6 uM in medium with 10% FBS followed by 48 hrs chase period by inverted fluorescence microscopic analysis; type: ADME, cell-based; conditions: hn-121, 48 h
UMUC3 = assay: Photosensitizing activity in human UMUC3 cells assessed as reduction in cell viability pretreated with compound for 24 hrs followed by light irradiation at 1 J/cm2 and measured after 48 hrs by MTT assay; type: functional, cell-based; conditions: UMUC3, light or radiation study
Summary of the method: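 Cells plated 0.01x10⁶ to 0.05x10⁶ cells/ml and allowed to adhere 24 h before photosensitizer was added, top dose 1600 nM with 2-fold serial dilutions. Plates received no light (0 J/cm²) or 1 J/cm² at 565 mW, 15 cm spot. After 48 h, MTT added for 3 h, formazan solubilized in DMSO and read at 570 nm; IC₅₀ fitted from dose-response.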

FaDu [7] = assay: Photosensitizing activity in human FaDu cells assessed as reduction in cell viability pretreated with compound for 24 hrs followed by light irradiation at 1 J/cm2 and measured after 48 hrs by MTT assay; type: functional, cell-based; conditions: light or radiation study
Summary of the method: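 Cells seeded at 0.01–0.05 x 10⁶ cells/ml; PS added 24 h after plating, top dose 1600 nM with 2-fold serial dilutions. Plates given 0 or 1 J/cm² light. MTT added 48 h later, formazan dissolved in DMSO, absorbance at 570 nm; IC50 from curve fitting.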

[8] = Drug uptake in tumor of iv dosed SCID mouse xenografted with human UMUC3 cells by fluorescence imaging analysis; type: ADME, organism-based, Neoplasm; conditions: in vivo
[9] = Drug uptake in liver of iv dosed SCID mouse xenografted with human UMUC3 cells by fluorescence imaging analysis; type: ADME, organism-based; conditions: in vivo
[10] = Drug uptake in skin of iv dosed SCID mouse xenografted with human UMUC3 cells by fluorescence imaging analysis; type: ADME, organism-based, Skin of body; conditions: in vivo
[11] = Drug uptake in liver of SCID mouse xenografted with human UMUC3 cells at 0.25 micromol/kg, iv pretreated with compound followed by light irradiation at a dose of 135 J/cm2 and 75 mW/cm2 measured after 2 to 8 hrs by IVIS analysis; type: ADME, organism-based; conditions: in vivo, time 2-8 hrs, dose 0.25 µmol/kg; summary of the method: as §1
[12] = Drug uptake in skin of SCID mouse xenografted with human UMUC3 cells at 0.25 micromol/kg, iv pretreated with compound followed by light irradiation at a dose of 135 J/cm2 and 75 mW/cm2 measured after 2 to 8 hrs by IVIS analysis; type: ADME, organism-based, Skin of body; conditions: in vivo, time 2-8 hrs, dose 0.25 µmol/kg; summary of the method: as §1
[13] = Drug uptake in skin of SCID mouse xenografted with human UMUC3 cells at 0.125 micromol/kg, iv pretreated with compound followed by light irradiation at a dose of 135 J/cm2 and 75 mW/cm2 measured after 2 to 24 hrs by IVIS analysis; type: ADME, organism-based, Skin of body; conditions: in vivo, time 2-24 hrs, dose 0.125 µmol/kg; summary of the method: as §1
[14] = Drug uptake in human HN-85-1-3 cells assessed as photoreactivation by measuring fluorescence when irradiated with diode laser at 3J/cm2 by inverted fluorescence microscopic analysis (reference value: 0 FU); type: cell-based
Summary of the method: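 Primary HN-85-1-3 tumor epithelial cells loaded with graded PS doses; uptake quantified by fluorescence before light. Dishes irradiated at 37°C with 665 nm diode laser, 6 mW/cm², 3 J/cm² total. Cells lysed in RIPA immediately after light; STAT3 crosslinking and EGFR analysed by SDS-PAGE immunoblot.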

FaDu [15] = assay: Photodynamic antitumor activity against human FaDu cels xenografted in SCID mouse assessed as cure rate at 0.47 micromol/kg, iv pretreated with compound followed by light irradiation at a dose of 135 J/cm2 and 75 mW/cm2 and measured at 24 hrs post dose relative to control; type: functional; conditions: dose 0.47 µmol/kg
Summary of the method: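 FaDu-bearing female SCID mice (5 per group per experiment) given iv PS at 0.47, 0.25 or 0.125 μmol/kg in Tween80/dextrose. Tumors irradiated 24 h post-injection at 665 nm, 135 J/cm², 75 mW/cm². Tumor growth measured daily for 60 days, with euthanasia above 400 mm³. Cure taken as tumor-free at day 60; survival analysed by log-rank test.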

[16] = Drug uptake in liver of SCID mouse xenografted with FaDu cells at 0.47 to 0.125 micromol/kg, iv pretreated with compound followed by light irradiation at a dose of 135 J/cm2 and 75 mW/cm2 and measured at 24 hrs by IVIS analysis; type: ADME, organism-based; conditions: in vivo, dose 0.47-0.125 µmol/kg
Summary of the method: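 Female SCID mice bearing FaDu tumors 4–5 mm in diameter, 3 per group. PS in 1% Tween80/5% dextrose given iv at 0.47, 0.25 or 0.125 μmol/kg. IVIS whole-body fluorescence imaged at several time points; average radiant efficiency measured in tumor, liver and skin.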

[17] = Drug uptake in skin of iv dosed SCID mouse xenografted with UMUC3 cells by fluorescence imaging analysis; conditions: in vivo
[18] = Drug uptake in liver of iv dosed SCID mouse xenografted with UMUC3 cells by fluorescence imaging analysis; conditions: in vivo

With CCC1=C(C)c2cc3[nH]c(cc4nc(c5c6[nH]c(cc1n2)c(C)c6C(=O)C5)[C@@H](CCC(=O)OC)[C@@H]4C)c(C)c3C(C)OCc1cccc(C#Cc2cccc(Nc3ncnc4cc(OCCOC)c(OCCOC)cc34)c2)c1 (some centres undefined) as the compound, how does the Drug uptake [1] read?
The Drug uptake was “Active”.

What about the Drug uptake [2] of the same compound?
The Drug uptake was “Active”.

And the Drug uptake [3]?
Its Drug uptake is “Active”.

What about the Drug uptake [4] of the same compound?
The Drug uptake was “Active”.

What about the Drug uptake [5] of the same compound?
Its Drug uptake is “Active”.

What about the Drug uptake [6] of the same compound?
Its Drug uptake is “Active”.

And the IC50 (UMUC3)?
The IC50 was 0.0594 µM.

And the IC50 (FaDu [7])?
Its IC50 is 0.0355 µM.

What about the Drug uptake [8] of the same compound?
The Drug uptake was “Active”.

What about the Drug uptake [9] of the same compound?
The Drug uptake was “Active”.

What about the Drug uptake [10] of the same compound?
The Drug uptake was “Active”.

And the Drug uptake [11]?
The Drug uptake was “Active”.

And the Drug uptake [12]?
The Drug uptake was “Active”.

And the Drug uptake [13]?
The Drug uptake was “Active”.

What about the Activity [14] of the same compound?
Its Activity is 9 FU.

What about the Activity (FaDu [15]) of the same compound?
The Activity was 92%.

And the Drug uptake [16]?
Its Drug uptake is “Active”.

What about the Drug uptake [17] of the same compound?
The Drug uptake was “Active”.

What about the Drug uptake [18] of the same compound?
Its Drug uptake is “Active”.
